Screening results: PubChem BioAssay, several laboratories
Shown is part of a subset that was picked to be rich in hits.
UPR XBP1 act: adaptive UPR (XBP1) activation. AID 463104. 330,000 compounds, 0.33% hits. CHO-XBP1 luciferase reporter, IRE1-XBP1 UPR activation, luminescence; percent of tunicamycin response, DMSO as zero. activation, % at 20 µM;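 active = versus positive control, 20 µM dose yields 30% or more activation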
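Material: CHO-XBP1 cells stably carrying IRE1-XBP1-driven luciferase reporter | Medium: F12 with 10% serum | Compound dosing: 20 µM single concentration, DMSO 1% | Incubation: Overnight seeding at 37 °C, 6 h compound treatment at 37 °C | Detection: Steady-Glo luminescence read | Read-out basis: % activation of reporter signal versus tunicamycin and DMSO controls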
CHOP inh: CHOP inhibition in unfolded protein response. CHO-K1 CHOP-promoter luciferase, tunicamycin-induced, 15-18 h. inhibition, % at 10 µM. 220,000 compounds, 3.8% hits;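 active = compounds that reduced the stress-induced luciferase reporter signal by more than about 70% of percent inhibition, limit read from the data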
CTSL1 counter: cathepsin L1 inhibition, PFM18AAP counter-screen. 300,000 compounds, 0.49% hits. recombinant F. hepatica cathepsin L1, Z-Leu-Arg-MCA fluorescence. inhibition, % at 5.96 µM. AID 1906;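 active = inhibition above the mean of all tested compounds plus 3 SD, set per screening campaign, cut at about 17% in these data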
UPR CHOP act: activators of apoptotic arm of unfolded protein response (CHOP). activation, % at 10 µM. CHO-CHOP luciferase reporter, UPR activation, luminescence; percent of tunicamycin response over DMSO baseline. 330,000 compounds, 0.34% hits;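 active = at 10 µM dose, activation of 40% or more, normalized to positive control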
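assay system = CHO CHOP reporter cells | amount = 500 CHO-CHOP cells per well | buffer or medium = F12 with 10% FBS | incubation = 16-18 h cell attachment, then 6 h compound exposure, 37 °C | detection = luminescence read with Steady-Glo | read-out = percent activation relative to tunicamycin control | controls = tunicamycin high control, DMSO low control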
UCH37 inh: human UCH37 deubiquitinating enzyme inhibition; inhibition, % (no concentration beside the values); purified proteasome/UCH37, Ub-AMC cleavage fluorescence; 330,000 compounds, 0.33% hits; AID 588478;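 active = mean inhibition over replicate wells above about 20%, limit read from the data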
Target sequence (Q9Y5K5 whole entry, looked up): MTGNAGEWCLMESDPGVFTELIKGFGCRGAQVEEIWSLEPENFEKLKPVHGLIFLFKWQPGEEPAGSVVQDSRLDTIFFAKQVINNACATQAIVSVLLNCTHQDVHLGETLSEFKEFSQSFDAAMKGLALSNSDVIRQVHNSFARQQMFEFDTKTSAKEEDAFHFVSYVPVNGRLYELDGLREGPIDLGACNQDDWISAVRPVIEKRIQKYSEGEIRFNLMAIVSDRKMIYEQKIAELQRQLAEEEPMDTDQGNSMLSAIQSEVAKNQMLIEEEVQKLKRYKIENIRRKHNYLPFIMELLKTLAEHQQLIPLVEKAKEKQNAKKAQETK
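Test system – human UCH37 enzyme supplied as purified proteasome complex · Incubation – 30 min preincubation with enzyme, 25 min cleavage at room temperature · Detection – AMC fluorescence from Ub-AMC cleavage, excitation 355 nm, emission 460 nm · Benchmarks – no-proteasome wells (full inhibition) and compound-free wells (no inhibition)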
Hits are given with their value; i = inactive; nt = no result shown.

SMILES	UPR XBP1 act	CHOP inh	CTSL1 counter	UPR CHOP act	UCH37 inh
O=[N+]([O-])c1ccc(NC(=S)NCCc2ccccc2)cc1	i	i	i	i	i
COc1ccccc1NC(=O)c1c([N+](=O)[O-])cnn1C	i	nt	i	i	i
O=[N+]([O-])c1ccc(Oc2ccc(F)cc2)c2ccncc12	i	77	i	i	i
NC(=O)c1ccc(C(F)(F)F)n(Cc2ccccc2Cl)c1=O	i	92	i	i	i
C=C(C)C1CC=C(C)C(=NNC(=O)c2ccc(NC(=O)CCC)cc2)C1 (stereo unspecified)	nt	nt	nt	nt	i
COc1cc(NC(=S)NC2CC(C)(C)NC(C)(C)C2)cc(OC)c1	i	i	i	i	i
O=C(Nc1cccc(Cl)c1)Nc1nnc(-c2ccncc2)s1	i	92	i	i	i
CCN(CC)S(=O)(=O)c1ccc(Cl)c(NC(=O)c2cc(Cl)cc(Cl)c2)c1	i	89	i	i	i
Cn1ncc(C#N)c1N=CN1CCCCC1	nt	nt	nt	nt	i
CC(C)(C)NC(=O)NC(=O)CSc1cccc(C(F)(F)F)c1	i	90	i	i	i
c1ccc(C2Nc3cccc4cccc(c34)N2)cc1	i	nt	i	i	nt
Cc1ccccc1-c1noc(-c2cccs2)n1	i	90	i	i	i
CCC(=O)n1nc(-c2ccccc2)nc1N	i	i	i	i	22.5
Oc1ccc(Br)cc1C=NNc1nc(N2CCCCC2)nc(N2CCOCC2)n1	nt	nt	nt	nt	i
ON=C1CCCc2ccc(Cl)cc21	nt	nt	nt	nt	i
CC(C)(C)c1ccc(CSc2nnc(-c3ccccn3)n2Cc2ccco2)cc1	i	93.8	i	i	i
CC(=NN1CCN(Cc2ccc(Cl)cc2)CC1)c1ccc([N+](=O)[O-])cc1	nt	nt	nt	nt	i
CC1(C)CC(=O)C(C=Nn2cnc3ccccc3c2=O)=C(O)C1	nt	nt	nt	nt	i
Cc1ccc(C23CC4CC(CC(NC(=O)NN)(C4)C2)C3)cc1	i	nt	28.5	i	i
O=C(NNC(=O)c1cccc(S(=O)(=O)N2CCc3ccccc32)c1)c1ccccc1	nt	73	nt	nt	i
CC(C)Cc1nnc(NC(=O)Nc2ccccc2)s1	i	70.0	i	i	i
COc1ccc(-c2ccc3c(c2)S(=O)(=O)c2cccc(C(=O)NCc4cccc(OC(F)(F)F)c4)c2C3=O)cc1OC	i	nt	nt	i	i
Oc1ccc(N=Cc2ccc(O)c(O)c2)cc1	i	nt	46	i	i
CC(=O)N(/N=C1\Sc2ccccc2C1=O)c1ccccc1	nt	i	nt	nt	nt
CCOC(=O)c1c(-c2ccc(F)cc2)csc1N=CN(C)C	nt	nt	nt	nt	i
SMILES	UPR XBP1 act	CHOP inh	CTSL1 counter	UPR CHOP act	UCH37 inh
N#C/C(=C(/O)c1ccco1)c1nc2ccccc2s1	i	i	i	i	20.0
CCCCCCCCC[n+]1cccc2c3ccccc3ccc21	i	i	i	i	i
O=C(Nc1ccc(F)cc1)Nc1nnc(COc2ccccc2F)s1	i	i	i	i	i
S=c1[nH]nc(C2CCCCC2)n1N=Cc1cccs1	nt	nt	nt	nt	i
N#Cc1nc(-c2ccccc2F)oc1NC1CCCCC1	i	80	i	i	i
CC(C)c1ccc(C=NNc2cc(N3CCOCC3)nc(N3CCOCC3)n2)cc1	nt	nt	nt	nt	i
O=C(O)c1ccc(N/N=C/c2ccc(OC(=O)c3cccc(Cl)c3)cc2)cc1	i	79.4	17.5	i	nt
Cc1ccc(OCC(=O)N/N=C/c2cccc3cccnc23)cc1	i	nt	i	i	nt
Cc1ccc(NCC(=O)NN=Cc2cc3ccccc3nc2Cl)cc1	nt	nt	nt	nt	i
Cc1c(C#N)c(NC(=O)c2cccc(Cl)c2)n(Cc2ccccc2)c1C	i	i	i	i	i
Cc1onc(C(=O)Nc2sc3c(c2C#N)CCCC3)c1[N+](=O)[O-]	i	i	23	i	i
Oc1ccc(-c2nccc(-c3ccc(Cl)cc3Cl)n2)cc1	i	80	i	i	nt
O=C1NN(c2ccc(F)cc2)C(=O)/C1=C\c1cnn(-c2ccccc2)c1	i	70	i	i	i
COc1ccc(C=NNc2nncc3ccccc23)c(OC)c1	nt	nt	nt	nt	i
Cn1c(=O)[nH]c(=O)c2c1nc(CN1CCN(c3cccc(Cl)c3)CC1)n2CCc1ccccc1	i	81.7	i	i	i
N#C/C(N=Nc1ccccc1O)=N\Nc1ccccc1O	i	nt	33.6	i	i
O=c1cc(NS(=O)(=O)c2ccccc2)nc(SCc2ccccc2Cl)[nH]1	i	i	i	i	i
CCCCCn1c(SCCc2ccccc2)nc2c1c(=O)[nH]c(=O)n2C	i	93.5	i	i	i
CCCN1Cc2cccc(C(=O)Nc3ccc4c(c3)OCO4)c2C1=O	i	i	i	i	i
NC(=NOCc1ccccc1)c1nonc1N	nt	nt	nt	nt	i
COc1cccc(C=Nn2nnc3c(cnn3-c3ccccc3)c2=O)c1	nt	nt	nt	nt	i
CCn1cc(C(=O)OCC(=O)NCc2ccccc2Cl)c(=O)c2ccc(C)nc21	i	i	17	i	i
Cc1cc(NC(=O)CSc2nc(C3CCCCC3)nc3ccccc23)no1	i	i	i	i	i
Cc1ccc(S(=O)(=O)Nc2nc(C)cc(NN=Cc3ccc(O)cc3)n2)cc1	nt	nt	nt	nt	i
CCOC(=O)c1c(CSC(=N)N)n(-c2ccc(Br)cc2)c2cc(Br)c(OC(C)=O)cc12	nt	110	nt	nt	i
SMILES	UPR XBP1 act	CHOP inh	CTSL1 counter	UPR CHOP act	UCH37 inh
O=C(NN=Cc1ccc(N2CCOCC2)cc1)c1cccs1	nt	nt	nt	nt	i
COc1ccc(C=NNc2ncnc3sc(C)c(C)c23)cc1	nt	nt	nt	nt	i
O=c1[nH]c(=O)c2nc3c4ccccc4c4ccccc4c3nc2[nH]1	i	78	i	i	nt
O=C(CSc1ccccc1)NCC1(N2CCCCC2)CCCCC1	i	nt	60	i	i
CC(C)(C)C(=O)NC(=S)NNC(=O)c1ccc(Cl)cc1Cl	i	92.5	i	i	i
CC(=O)Nc1cccc(C(C)=NNC(=O)c2ccc(Cl)cc2Cl)c1	nt	nt	nt	nt	i
COc1ccc(C(=O)Nc2ccccc2C(=O)NCCN2CCOCC2)cc1	i	i	23	i	i
COc1ccc2[nH]c3c4c(ccc3c2c1)C(=O)C=CC4=O	i	88.6	nt	i	i
Cc1cc(C)c(C(=O)c2cccs2)c(C)c1	nt	nt	nt	nt	i
O=C(NN=Cc1cccc([N+](=O)[O-])c1)c1cc2c(ccc3ccccc32)o1	nt	nt	nt	nt	i
COc1ccc(C=NNc2nccnc2Cl)c(OC)c1	nt	nt	nt	nt	i
CN(C1=C(NC(=O)c2ccccc2)C(=O)c2ccccc2C1=O)C1CCS(=O)(=O)C1 (stereo unspecified)	i	107	22	i	49
CCCc1cc(C(=O)Nc2cccc(C(C)=O)c2)no1	i	i	i	i	i
COc1cc(OC)c(C=NNC(=O)c2ccc(NC(C)=O)cc2)cc1Br	nt	nt	nt	nt	i
